{"source": "ChEMBL document CHEMBL1152856", "about": "“Design, synthesis and molecular modeling study of acylated 1,2,4-triazole-3-acetates with potential anti-inflammatory activity” (Eur J Med Chem, 2009)", "key": {"Rattus norvegicus [1]": {"test_system": "Rattus norvegicus", "assay": "Antiinflammatory activity in albino rat assessed as inhibition of carrageenan-induced paw edema at 5 mg/kg, po administered 30 mins before carrageenan challenge measured after 3 hrs", "assay_type": "functional", "outline": "(§1)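 Rats dosed orally with compound suspended in 0.5% carboxymethyl cellulose; controls got CMC vehicle. 30 min later, 0.1 mL freshly prepared 1% carrageenan in normal saline injected subplantar into right hind paw. Paw thickness measured at 60, 120 and 180 min after dosing. Result given as % inhibition of edema ± S.E.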"}, "Rattus norvegicus [2]": {"test_system": "Rattus norvegicus", "assay": "Antiinflammatory activity in albino rat assessed as inhibition of carrageenan-induced paw edema at 5 mg/kg, po administered 30 mins before carrageenan challenge measured after 2 hrs", "assay_type": "functional", "outline": "as §1"}, "Rattus norvegicus [3]": {"test_system": "Rattus norvegicus", "assay": "Antiinflammatory activity in albino rat assessed as inhibition of carrageenan-induced paw edema at 5 mg/kg, po administered 30 mins before carrageenan challenge measured after 1 hr", "assay_type": "functional", "outline": "as §1"}, "Rattus norvegicus [4]": {"test_system": "Rattus norvegicus", "assay": "Gastrointestinal toxicity in albino rat assessed as ulcer index at 100 mg/kg, po after 6 hrs", "assay_type": "organism-based", "design": "dose 100 mg/kg, route oral", "details": "in vivo", "outline": "(§2)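 Oral dosing by stomach tube with suspensions in 0.5% w/v aqueous carboxymethyl cellulose (10, 50, 100 mg/kg); controls got equal volume of vehicle. Rats killed at 6 h, stomachs opened along greater curvature, washed, mucosa examined by stereomicroscope. Ulcer = lesion ≥0.5 mm; five patches = 1 mm. Ulcer index = summed lesion lengths divided by animal number; groups of 6.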"}, "Rattus norvegicus [5]": {"test_system": "Rattus norvegicus", "assay": "Gastrointestinal toxicity in albino rat assessed as ulcer index at 10 mg/kg, po after 6 hrs", "assay_type": "organism-based", "design": "dose 10 mg/kg, route oral", "details": "in vivo", "outline": "as §2"}, "Rattus norvegicus [6]": {"test_system": "Rattus norvegicus", "assay": "Gastrointestinal toxicity in albino rat assessed as ulcer index at 50 mg/kg, po after 6 hrs", "assay_type": "organism-based", "design": "dose 50 mg/kg, route oral", "details": "in vivo", "outline": "as §2"}, "[7]": {"assay": "Toxicity in ip dosed albino mouse assessed as mortality after 24 hrs", "assay_type": "organism-based", "details": "in vivo", "outline": "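Adult male albino mice (25-30 g), groups of five, given graded doses intraperitoneally. Mortality per group recorded 24 h after injection. LD50 calculated by a graphical method.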"}}}
{"smiles": "CCOC(=O)Cc1n[nH]c(NC(=O)c2ccccc2)n1", "values": [{"measurement": "inhibition in vivo at 5 mg/kg", "setting": "Rattus norvegicus [1]", "value": 55.3, "unit": "%"}, {"measurement": "inhibition in vivo at 5 mg/kg", "setting": "Rattus norvegicus [2]", "value": 36.2, "unit": "%"}, {"measurement": "inhibition in vivo at 5 mg/kg", "setting": "Rattus norvegicus [3]", "value": 26.8, "unit": "%"}]}
{"smiles": "COc1ccc2c(c1)c(CC(=O)O)c(C)n2C(=O)c1ccc(Cl)cc1", "note": "[INDOMETHACIN]", "values": [{"measurement": "UI", "setting": "Rattus norvegicus [4]", "value": 2.1}, {"measurement": "UI", "setting": "Rattus norvegicus [5]", "value": 2.5}, {"measurement": "UI", "setting": "Rattus norvegicus [6]", "value": 1.9}, {"measurement": "inhibition in vivo at 5 mg/kg", "setting": "Rattus norvegicus [1]", "value": 60.8, "unit": "%"}, {"measurement": "LD50 at 24 h", "setting": "[7]", "value": 50, "unit": "mg/kg"}, {"measurement": "inhibition in vivo at 5 mg/kg", "setting": "Rattus norvegicus [2]", "value": 40.1, "unit": "%"}, {"measurement": "inhibition in vivo at 5 mg/kg", "setting": "Rattus norvegicus [3]", "value": 31.5, "unit": "%"}]}
{"smiles": "CCOC(=O)Cc1n[nH]c(NC(=O)c2ccc(OC)cc2)n1", "values": [{"measurement": "inhibition in vivo at 5 mg/kg", "setting": "Rattus norvegicus [1]", "value": 56, "unit": "%"}, {"measurement": "inhibition in vivo at 5 mg/kg", "setting": "Rattus norvegicus [2]", "value": 38.2, "unit": "%"}, {"measurement": "inhibition in vivo at 5 mg/kg", "setting": "Rattus norvegicus [3]", "value": 30.2, "unit": "%"}]}
{"smiles": "CCOC(=O)Cc1n[nH]c(NC(=O)c2ccc(Br)cc2)n1", "values": [{"measurement": "inhibition in vivo at 5 mg/kg", "setting": "Rattus norvegicus [1]", "value": 58.8, "unit": "%"}, {"measurement": "inhibition in vivo at 5 mg/kg", "setting": "Rattus norvegicus [2]", "value": 40.4, "unit": "%"}, {"measurement": "inhibition in vivo at 5 mg/kg", "setting": "Rattus norvegicus [3]", "value": 31.3, "unit": "%"}]}
{"smiles": "CCOC(=O)Cc1nc(N)n(C(=O)c2ccc(OC)cc2)n1", "values": [{"measurement": "inhibition in vivo at 5 mg/kg", "setting": "Rattus norvegicus [1]", "value": 60, "unit": "%"}, {"measurement": "inhibition in vivo at 5 mg/kg", "setting": "Rattus norvegicus [2]", "value": 41.5, "unit": "%"}, {"measurement": "inhibition in vivo at 5 mg/kg", "setting": "Rattus norvegicus [3]", "value": 32.8, "unit": "%"}]}
{"smiles": "CCOC(=O)Cc1nc(N)n(C(=O)c2ccc(Br)cc2)n1", "values": [{"measurement": "inhibition in vivo at 5 mg/kg", "setting": "Rattus norvegicus [1]", "value": 64.1, "unit": "%"}, {"measurement": "LD50 at 24 h", "setting": "[7]", "value": 120, "unit": "mg/kg"}, {"measurement": "inhibition in vivo at 5 mg/kg", "setting": "Rattus norvegicus [2]", "value": 43, "unit": "%"}, {"measurement": "inhibition in vivo at 5 mg/kg", "setting": "Rattus norvegicus [3]", "value": 34.8, "unit": "%"}]}
{"smiles": "Nc1nc(CC(=O)O)n[nH]1", "values": [{"measurement": "inhibition in vivo at 5 mg/kg", "setting": "Rattus norvegicus [1]", "value": 48.1, "unit": "%"}, {"measurement": "inhibition in vivo at 5 mg/kg", "setting": "Rattus norvegicus [2]", "value": 29.5, "unit": "%"}, {"measurement": "inhibition in vivo at 5 mg/kg", "setting": "Rattus norvegicus [3]", "value": 22.3, "unit": "%"}]}
{"smiles": "CCOC(=O)Cc1nc(N)n(C(=O)c2ccccc2)n1", "values": [{"measurement": "inhibition in vivo at 5 mg/kg", "setting": "Rattus norvegicus [1]", "value": 57.5, "unit": "%"}, {"measurement": "inhibition in vivo at 5 mg/kg", "setting": "Rattus norvegicus [2]", "value": 38.5, "unit": "%"}, {"measurement": "inhibition in vivo at 5 mg/kg", "setting": "Rattus norvegicus [3]", "value": 31.6, "unit": "%"}]}
{"smiles": "CCOC(=O)Cc1n[nH]c(NC(=O)c2ccc([N+](=O)[O-])cc2)n1", "values": [{"measurement": "inhibition in vivo at 5 mg/kg", "setting": "Rattus norvegicus [1]", "value": 59.8, "unit": "%"}, {"measurement": "inhibition in vivo at 5 mg/kg", "setting": "Rattus norvegicus [2]", "value": 42.1, "unit": "%"}, {"measurement": "inhibition in vivo at 5 mg/kg", "setting": "Rattus norvegicus [3]", "value": 32.6, "unit": "%"}]}
{"smiles": "CCOC(=O)Cc1n[nH]c(NC(=O)c2ccc(Cl)cc2)n1", "values": [{"measurement": "UI", "setting": "Rattus norvegicus [4]", "value": 0.75}, {"measurement": "UI", "setting": "Rattus norvegicus [5]", "value": 0}, {"measurement": "UI", "setting": "Rattus norvegicus [6]", "value": 0}, {"measurement": "inhibition in vivo at 5 mg/kg", "setting": "Rattus norvegicus [1]", "value": 58.5, "unit": "%"}, {"measurement": "inhibition in vivo at 5 mg/kg", "setting": "Rattus norvegicus [2]", "value": 39.1, "unit": "%"}, {"measurement": "inhibition in vivo at 5 mg/kg", "setting": "Rattus norvegicus [3]", "value": 31.1, "unit": "%"}]}
{"smiles": "CCOC(=O)Cc1nc(N)n(C(=O)c2ccc([N+](=O)[O-])cc2)n1", "values": [{"measurement": "inhibition in vivo at 5 mg/kg", "setting": "Rattus norvegicus [1]", "value": 68.2, "unit": "%"}, {"measurement": "LD50 at 24 h", "setting": "[7]", "value": 90, "unit": "mg/kg"}, {"measurement": "inhibition in vivo at 5 mg/kg", "setting": "Rattus norvegicus [2]", "value": 46.3, "unit": "%"}, {"measurement": "inhibition in vivo at 5 mg/kg", "setting": "Rattus norvegicus [3]", "value": 36.1, "unit": "%"}]}
{"smiles": "CCOC(=O)Cc1nc(N)n(C(=O)c2ccc(Cl)cc2)n1", "values": [{"measurement": "UI", "setting": "Rattus norvegicus [4]", "value": 0.75}, {"measurement": "UI", "setting": "Rattus norvegicus [5]", "value": 0}, {"measurement": "UI", "setting": "Rattus norvegicus [6]", "value": 0.5}, {"measurement": "inhibition in vivo at 5 mg/kg", "setting": "Rattus norvegicus [1]", "value": 62.8, "unit": "%"}, {"measurement": "LD50 at 24 h", "setting": "[7]", "value": 130, "unit": "mg/kg"}, {"measurement": "inhibition in vivo at 5 mg/kg", "setting": "Rattus norvegicus [2]", "value": 42.3, "unit": "%"}, {"measurement": "inhibition in vivo at 5 mg/kg", "setting": "Rattus norvegicus [3]", "value": 34.2, "unit": "%"}]}
{"smiles": "CCOC(=O)Cc1n[nH]c(N)n1", "values": [{"measurement": "inhibition in vivo at 5 mg/kg", "setting": "Rattus norvegicus [1]", "value": 51.8, "unit": "%"}, {"measurement": "inhibition in vivo at 5 mg/kg", "setting": "Rattus norvegicus [2]", "value": 33.6, "unit": "%"}, {"measurement": "inhibition in vivo at 5 mg/kg", "setting": "Rattus norvegicus [3]", "value": 25, "unit": "%"}]}
